Assay outcomes from PubChem BioAssay.
PAX8 inh HTS: lowers PAX8-driven luciferase in RMG-I cells; RMG-I TPO-luciferase reporter, SteadyGlo, 24 h; inhibition, % at 12.6 µM; 360,000 tested, 1.2% active;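 active means mean replicate inhibition at least 60% with every replicate also reaching 60%; inconclusive means only one of the two criteria is met; inactive means mean below 60% and not all replicates reaching 60%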;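 further: luciferase light reporting Pax8 driven TPO promoter activity; plate controls were median of neutral control wells for no effect and mitoxantrone controls for full effect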
Arrestin-AP2 inh: human beta-arrestin and AP2 interaction inhibition. FITC-arrestin peptide / GST-AP2 beads, flow cytometry; AP2 beta2 appendage carries R879A mutation. inhibition, % at 10 µM. 340,000 tested, 0.31% active. AID 504490;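 active means inhibition above a set limit, near 3 SD of compounds lacking own fluorescence, cut at about 54% in these data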;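 further: plate controls were DMSO wells for no effect and 5 µM unlabelled arrestin peptide for full effect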
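System: GST-AP2 R879A glutathione beads; medium: PBS, Tween 20 0.05%, BSA 0.1%; reagent: fluorescein-tagged arrestin peptide at 50 nM final; schedule: pre-incubation 12 min, peptide binding 1 h, room temperature; detection: flow cytometry, FL1 (488/535 nm); read-out: inhibition as reduced fluorescein signal on beads, percent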
PfHsp90 yeast 2: reduces growth (ATP signal) of yeast expressing P. falciparum Hsp90; inhibition, % at 9.4 µM; AID 504621; 310,000 tested, 0.32% active; S. cerevisiae expressing PfHsp90, BacTiter-Glo ATP, 48 h; yeast lacking PDR1 and PDR3 efflux regulators;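 active means every replicate shows inhibition above about 80%, whatever the replicate mean, limit read from the data; inconclusive means mean inhibition reaches the set limit but some replicate falls short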;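 further: 0% = DMSO neutral controls and 100% = 20 µM radicicol positive controls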
Glyco luc inh: blocks N-linked glycosylation in D54 reporter cells; D54 ERlucT glycosylation luciferase reporter, 24 h; percent of 100 nM tunicamycin response; reporter increase, % at 12.5 µM; 360,000 tested, 0.23% active;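 active means mean luciferase reporter signal, scaled so untreated is 0 and the glycosylation-blocking control 100, at or above a set limit in every replicate; inconclusive means mean reaches the limit but not every replicate does; inactive means mean below the limit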;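 further: luciferase carries N-glycosylation sites so blocking glycosylation raises the light; 0% = median of neutral control wells and 100% = median of 100 nM tunicamycin wells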
Rtt109 Vps75: C. albicans Rtt109 histone acetyltransferase inhibition. purified Rtt109/Vps75, ThioGlo CoA-SH fluorescence, 4 h. AID 540336. 330,000 tested, 0.16% active. inhibition, % at 34.9 µM. Q5AAJ8;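 active means inhibition of at least 50% in every replicate; inconclusive means best replicate reaches 50% inhibition but some replicates fall short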
Env fusion inh: blocks HIV Env-driven cell-cell fusion; HeLa-JRFL Env/CEM21 cell fusion, luciferase; inhibition, % at 12.3 µM; 360,000 tested, 1.1% active; AID 651610;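 active means mean replicate inhibition score of at least 50 and every replicate individually at or above 50; inconclusive means only one of the two criteria met; inactive means mean below 50 and not all replicates reaching 50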;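 further: 0% = plate neutral controls and 100% = maraviroc near 300 nM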
Arr AP2 CP1: inhibitors of human beta-arrestin and AP2 interaction | AID 504908 | inhibition, % at 10 µM | GST-AP2 beads, FITC arrestin peptide binding, flow cytometry; GST-fused beta2-adaptin appendage, R879A mutant | shares compounds with Arrestin-AP2 inh | 1,300 tested, 2% active;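 active means inhibition above a set limit, roughly 3 SD of non-fluorescent compound noise, cut at about 38% in these data; inactive means inhibition at or below that limit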;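 further: loss of bead fluorescence from 50 nM FITC arrestin peptide bound to appendage; 0% = negative control wells and 100% = excess unlabelled arrestin peptide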
Target sequence (P63010 whole entry, looked up, the tested form may be a part, one chain of several): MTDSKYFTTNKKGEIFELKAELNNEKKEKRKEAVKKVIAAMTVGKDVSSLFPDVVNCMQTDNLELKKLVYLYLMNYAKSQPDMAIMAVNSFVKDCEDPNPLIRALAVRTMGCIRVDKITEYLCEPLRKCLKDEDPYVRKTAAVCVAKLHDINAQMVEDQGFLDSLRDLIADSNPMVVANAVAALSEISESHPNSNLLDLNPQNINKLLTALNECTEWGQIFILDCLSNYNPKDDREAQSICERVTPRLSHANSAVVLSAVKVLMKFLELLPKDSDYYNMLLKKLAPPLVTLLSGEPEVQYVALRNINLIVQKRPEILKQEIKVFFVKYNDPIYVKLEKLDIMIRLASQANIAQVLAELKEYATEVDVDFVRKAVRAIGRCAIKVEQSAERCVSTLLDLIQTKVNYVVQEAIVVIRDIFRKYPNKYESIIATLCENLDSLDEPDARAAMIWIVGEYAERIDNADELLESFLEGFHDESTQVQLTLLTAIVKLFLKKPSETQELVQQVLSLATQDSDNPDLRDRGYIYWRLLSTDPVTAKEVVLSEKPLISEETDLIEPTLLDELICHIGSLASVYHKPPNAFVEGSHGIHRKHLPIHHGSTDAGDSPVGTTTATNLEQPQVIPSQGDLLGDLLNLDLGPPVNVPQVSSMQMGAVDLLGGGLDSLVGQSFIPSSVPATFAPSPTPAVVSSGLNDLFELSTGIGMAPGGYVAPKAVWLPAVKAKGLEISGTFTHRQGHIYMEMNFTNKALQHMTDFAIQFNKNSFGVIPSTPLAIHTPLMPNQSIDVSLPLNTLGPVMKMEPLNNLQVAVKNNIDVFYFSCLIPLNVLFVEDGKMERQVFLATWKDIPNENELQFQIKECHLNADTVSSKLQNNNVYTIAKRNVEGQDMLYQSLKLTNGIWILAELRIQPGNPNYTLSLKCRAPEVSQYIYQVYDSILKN
GST-FITC bead: GST-GSH bead binding interference, counter-screen; shares compounds with Arrestin-AP2 inh; GST-fluorescein binding to GSH beads, fluorescence; inhibition, % at 10 µM; 1,300 tested, 2% active; AID 588338;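 active means inhibition above 50%, about 3 SD of the inhibition seen with non-fluorescent compounds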;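 further: fluorescein maleimide labelled GST captured on 4 micron glutathione beads; higher means more loss of bead fluorescence from quenching or blocked binding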
Numbers without * were called inactive; u = inconclusive; x = no result given; [ ] = remark or other dose. Hits are enriched below; roughly 2.3% of the tested compounds scored in any of these assays.

SMILES	PAX8 inh HTS	Arrestin-AP2 inh	PfHsp90 yeast 2	Glyco luc inh	Rtt109 Vps75	Env fusion inh	Arr AP2 CP1	GST-FITC bead
CC(C)Cn1c(N)c(C(=O)COC(=O)c2ccncc2)c(=O)n(C)c1=O	x	-6.0	13.1	-0.9	10.2	x	-6.8	-3.5
CNC[C@@H]1Oc2c(N)cccc2C(=O)N([C@H](C)CO)C[C@H]1C	10.7	x	x	x	x	-25.0[16.7 µM]	x	x
CCN(C(=O)Cn1cnc2c1c(=O)n(C)c(=O)n2C)C1CCCCC1	-1.3	60.9*	-5.4	-1.7	-1.5	x	-2.1	-11.6
Cn1c2ccccc2c2ccc3c(c21)C(=O)C=CC3=O	0.2	69.6*	124.4*	u	-0.7	-43.0	55.5*	1.8
Cc1ccc(S(=O)(=O)N(C)C[C@@H]2OCCCC[C@@H](C)Oc3ccc(NS(=O)(=O)c4ccc(Cl)cc4)cc3C(=O)N([C@H](C)CO)C[C@@H]2C)cc1	6.2	x	x	x	x	3.5[16.7 µM]	x	x
Cc1ccc(S(=O)(=O)N[C@@H]2C=C[C@H](CC(=O)NC3CCCCC3)O[C@H]2CO)cc1	2.7	x	x	x	x	1.2[16.7 µM]	x	x
COc1cc2c(cc1NC(=O)C(C)Sc1ccc(NC(C)=O)cc1)oc1ccccc12 (stereo not drawn)	11.0	0.4	15.9	-2.3	5.5	x	2.1	-6.5
O=C(Nc1cccc(Cl)c1)Nc1cnccn1	-25.9	-4.3	15.1	0.6	-3.3	-82.8	-1.5	2.1
C[C@H](CO)N1C[C@H](C)[C@H](CN(C)Cc2ccccn2)Oc2ncc(-c3ccc(C#N)cc3)cc2C1=O	x	x	x	x	x	-27.7[16.7 µM]	x	x
CC(C)CC#Cc1cnc2c(c1)C(=O)N([C@H](C)CO)C[C@@H](C)[C@H](CN(C)S(C)(=O)=O)O2	x	x	x	x	x	-104.2[16.7 µM]	x	x
COc1ccc(C(=O)/C(=C\c2ccco2)N2C=CC=CC2=C(C#N)C#N)cc1	x	19.3	13.0	0.1	25.2	x	x	x
COc1cc2c(cc1NC(=O)Nc1ccc(C)cc1)oc1ccccc12	x	12.4	36.0	-0.1	-2.2	1.5	-7.5	9.3
Cn1c(=O)n(C)c2cc(N3CCCC3)c(NC(=O)c3cccc(F)c3)cc21	-4.9	-7.0	-3.5	14.4	2.8	-2.1	24.8	-2.0
CC1CC(C)CN(C(=O)/C=C/c2ccc([N+](=O)[O-])s2)C1 (stereo not drawn)	67.6*	-1.9	-13.9	u	14.7	-11.7	x	x
CCc1ccc(CN(C(=O)c2ccco2)C2CCS(=O)(=O)C2)cc1 (stereo not drawn)	3.5	66.9*	-4.9	0.6	5.5	-2.5	-14.8	-1.3
COCC(=O)Nc1ccc2c(c1)C(=O)N(C)[C@@H]1CC[C@H](CC(=O)Nc3ccccc3)O[C@@H]1CO2	-10.2	x	x	x	x	18.4[16.7 µM]	x	x
COc1ccc(NC(=O)Nc2cnccn2)cc1OC	-3.7	-8.5	15.9	3.0	-6.4	19.1	-2.9	7.8
Cc1ccc(CCCNC(=O)C2CCC(=O)N(Cc3cccc(F)c3)C2)cc1 (stereo not drawn)	9.7	8.1	4.0	-1.6	8.5	3.7	-10.1	3.0
Cn1c(=O)n(C)c2cc(N3CCOCC3)c(NC(=O)c3cccc(Cl)c3)cc21	-4.1	-12.4	-7.6	-1.3	-17.4	-9.8	0.6	1.9
CSCCC(C(=O)N1CC2(C)CC1CC(C)(C)C2)N1C(=O)c2ccccc2C1=O (stereo not drawn)	10.8	12.5	1.9	1.2	5.5	33.9*	x	x
COc1ccc(NC(=S)N2CCCC(c3nc4ccc(C)cc4[nH]3)C2)cc1 (stereo not drawn)	1.7	56.9*	21.8	-1.1	x	6.8	-9.7	-2.9
CCCC(=O)Nc1ccc2c(c1)C(=O)N(C)[C@H]1CC[C@@H](CC(=O)NCCCN(C)C)O[C@H]1CO2	-3.2	x	x	x	x	-2.3[16.7 µM]	x	x
CCOc1ccccc1CNC(=O)CCCn1ncn2c(cc3occc32)c1=O	-3.1	64.1*	-1.8	1.0	5.9	7.4	8.9	1.0
CCOc1ccc(N(CC(=O)NCCCOC)S(C)(=O)=O)cc1	x	-5.8	11.8	0.8	0.3	x	x	x
CCCn1c(SCC(=O)N2CCCCC2)nnc1C(C)C	-2.4	56.0*	-20.8	0.3	-2.7	-0.9	-5.0	-0.6
SMILES	PAX8 inh HTS	Arrestin-AP2 inh	PfHsp90 yeast 2	Glyco luc inh	Rtt109 Vps75	Env fusion inh	Arr AP2 CP1	GST-FITC bead
COc1ccc(CN(Cc2cc3cc4c(cc3[nH]c2=O)OCO4)C(=O)NC2CCCCC2)cc1	x	-1.4	-5.7	-4.5	25.1	x	3.3	-5.3
COc1ccc(S(=O)(=O)N(C)C[C@@H]2Oc3ccc(NC(=O)Nc4ccccc4)cc3CC(=O)N([C@H](C)CO)C[C@H]2C)cc1	-19.6	x	x	x	x	26.1[16.7 µM]	x	x
CC(C)Cn1c(N)c(C(=O)COC(=O)c2nccnc2N)c(=O)n(C)c1=O	-0.8	19.3	3.4	2.6	-8.7	-6.7	x	x
C[C@@H]1CN([C@@H](C)CO)C(=O)c2cc(C#Cc3ccccn3)cnc2O[C@H]1CN(C)CC1CCCC1	-5.0	x	x	x	x	x	x	x
Cc1noc(C)c1NC(=O)N(C)C[C@@H]1OCCCC[C@@H](C)Oc2ccc(NS(=O)(=O)c3ccc(Cl)cc3)cc2C(=O)N([C@H](C)CO)C[C@H]1C	-0.9	x	x	x	x	-8.5[16.7 µM]	x	x
COc1ccc(S(=O)(=O)N(C)C[C@@H]2Oc3ccc(NC(=O)Nc4ccc(C(F)(F)F)cc4)cc3C(=O)N([C@@H](C)CO)C[C@@H]2C)cc1	x	x	x	x	x	67.4*[16.7 µM]	x	x
CC(C)NC(=O)Nc1ccc2c(c1)CC(=O)N([C@@H](C)CO)C[C@@H](C)[C@H](CN(C)C(=O)Nc1ccc(C(F)(F)F)cc1)O2	-1.1	x	x	x	x	x	x	x
CC(=O)Nc1nnc(S(=O)(=O)N2CCN(c3ccc(Cl)cc3[N+](=O)[O-])CC2)s1	-3.4	56.3*	-14.6	1.0	23.8	-1.1	20.0	-17.0
COCC#Cc1cnc2c(c1)C(=O)N([C@@H](C)CO)C[C@H](C)[C@@H](CN(C)C(=O)c1cccc(F)c1)O2	8.6	x	x	x	x	14.2[16.7 µM]	x	x
COc1ccc(C2Nc3ccccc3C(=O)N2NS(C)(=O)=O)cc1OC (stereo not drawn)	-10.2	71.2*	10.1	-1.5	-17.4	14.7	-2.1	0.7
N#C[C@H]1N[C@H](CO)[C@@H]1c1ccc(C2=CCCC2)cc1	-0.4	x	x	x	x	-3.1[16.7 µM]	x	x
COc1ccc(S(=O)(=O)c2ccc(OCC3CO3)cc2)cc1 (stereo not drawn)	-15.5	64.2*	-2.7	-1.8	11.2	-7.0	12.0	-2.4
COc1cccc(OC)c1C(=O)Nc1cc2c(cc1N1CCOCC1)n(C)c(=O)n2C	-19.0	-2.5	9.6	5.0	-1.1	-33.1	-11.6	-1.3
O=C(NCCc1cccc(F)c1)C1CCC(=O)N(CCCc2ccccc2)C1 (stereo not drawn)	x	61.8*	-4.6	0.8	10.9	-5.0	-4.9	-11.3
